Data: ChEMBL document CHEMBL4673214, “Synthesis and antibacterial bioactivities of cationic deacetyl linezolid amphiphiles” (Eur J Med Chem, 2018)
In brackets after ≈: the same amount, converted by molar mass. Activity calls are given as the source filed them. The calls are words filed in the database; no cut-off is given here.

Legend:
Cell membrane [1] = assay: Induction of cytoplasmic membrane depolarization in Escherichia coli ATCC 25922 at 20 ug/ml measured for 12 mins by DiSC35 dye-based fluorescence assay; type: subcellular; details: dose 20.0 µg/ml
In short: (§1)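 Mid-log bacteria were washed and resuspended at ~10^8 CFU/mL: S. aureus in PBS, E. coli in 5 mM HEPES/5 mM glucose/100 mM KCl (1:1:1). Cells were loaded with diSC35 (10 µM stock) for 30 min (S. aureus) or 40 min (E. coli, plus EDTA). Fluorescence (ex 622/em 670 nm) was read for an 8 min baseline, then every 2 min for 12 min after compound at 20 µg/mL final. Water served as control.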

Enterobacteriaceae [2] = assay: Antibacterial activity against NDM1 producing carbapenem-resistant Enterobacteriaceae clinical isolate 8 assessed as reduction in bacterial growth incubated for 16 to 20 hrs by CLSI-based broth microdilution method; type: functional; details: time 16-20 hrs
In short: (§2)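 Clinical isolates tested by broth microdilution in cation-adjusted Mueller-Hinton broth. Cultures grown 4-6 h (~10^8 CFU/mL) were diluted to ~10^6 CFU/mL and mixed 1:1 with compound serial dilutions made from 256 down to 0.5 µg/mL (pre-mixing). Plates held at 37 °C for 16-20 h, then read for growth. Each concentration run in duplicate, whole experiment at least twice.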

Enterobacteriaceae [3] = assay: Antibacterial activity against NDM1 producing carbapenem-resistant Enterobacteriaceae clinical isolate 4 assessed as reduction in bacterial growth incubated for 16 to 20 hrs by CLSI-based broth microdilution method; type: functional; details: time 16-20 hrs; in short: as §2
Enterobacteriaceae [4] = assay: Antibacterial activity against NDM1 producing carbapenem-resistant Enterobacteriaceae clinical isolate 10 assessed as reduction in bacterial growth incubated for 16 to 20 hrs by CLSI-based broth microdilution method; type: functional; details: time 16-20 hrs; in short: as §2
Cell membrane [5] = assay: Induction of cytoplasmic membrane depolarization in Staphylococcus aureus ATCC 29213 at 20 ug/ml measured for 12 mins by DiSC35 dye-based fluorescence assay; type: subcellular; details: dose 20.0 µg/ml; in short: as §1
Klebsiella pneumoniae [6] = assay: Antibacterial activity against carbapenem-resistant Klebsiella pneumoniae clinical isolate 7 assessed as reduction in bacterial growth incubated for 16 to 20 hrs by CLSI-based broth microdilution method; type: functional; details: time 16-20 hrs; in short: as §2
[7] = Selectivity index, ratio of HC50 for Sheep erythrocytes to MIC for Escherichia coli ATCC 25922; type: toxicity
Klebsiella pneumoniae [8] = assay: Antibacterial activity against carbapenem-resistant Klebsiella pneumoniae clinical isolate 5 assessed as reduction in bacterial growth incubated for 16 to 20 hrs by CLSI-based broth microdilution method; type: functional; details: time 16-20 hrs; in short: as §2
Staphylococcus aureus [9] = assay: Antibiofilm activity against 24 hrs preformed biofilm of Staphylococcus aureus ATCC 29213 assessed as biofilm viability at 16 ug/ml incubated for 24 hrs by crystal violet staining analysis (reference value: 18.9 1og10CFU); type: functional; details: dose 16 µg/ml
Staphylococcus aureus [10] = assay: Antibacterial activity against Staphylococcus aureus ATCC 29213 assessed as reduction in bacterial growth compound preincubated with 50% sheep plasma for 3 hrs followed by incubation for 20 to 24 hrs by agar plate method; type: functional; details: time 20-24 hrs
In short: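 Sheep plasma came from centrifuged defibrinated blood. Compound at 512 µg/mL in 50% water/50% plasma was preincubated at 37 °C for 0, 3 or 6 h, then serially diluted (256 to 4 µg/mL). Dilutions were mixed 1:3 with S. aureus suspension (10^5 CFU/mL) and incubated 20-24 h at 37 °C. MBC was taken as no colonies after 20 µL was plated on agar.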

HeLa [11] = assay: Cytotoxicity against human HeLa cells assessed as viable cells by measuring increase in green fluorescence intensity at 1 to 4 ug/mL incubated for 24 hrs by calcein-AM/propidium iodide staining based fluorescence microscopy; type: cell-based; details: dose 1-4 µg/ml
In short: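 HeLa cells in 12-well plates were treated 24 h at 1, 2 or 4 µg/mL, with untreated and 0.1% Triton X-100 controls. Cells were stained with 2 µM calcein AM and 4.5 µM propidium iodide for 15 min at 37 °C and imaged by fluorescence microscopy (calcein 500-550 nm band-pass; PI 590-800 nm long-pass). Three repeats.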

Staphylococcus aureus [12] = assay: Antibacterial activity against methicillin-resistant Staphylococcus aureus assessed as reduction in bacterial growth following incubation in 50% MHB medium and 50% blood and meaured after incubation with compound for 20 to 24 hrs by agar plate method; type: functional; details: time 20-24 hrs
In short: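 Sheep plasma obtained by centrifuging defibrinated blood at 3500 rpm for 10 min; serum isolated in serum tubes. MRSA at 10^5 CFU/mL in 50% MHB plus 50% serum, plasma or blood, or in MHB alone. Compound dilutions (512 to 4 µg/mL, pre-mixing) added 50 µL to 150 µL bacteria, 37 °C for 20-24 h. Then 20 µL plated on MHA, 37 °C 20-24 h; MBC taken as no colonies. Two repeats.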

Staphylococcus aureus [13] = assay: Antibiofilm activity against 24 hrs preformed biofilm of Staphylococcus aureus ATCC 29213 assessed as biofilm viability at 64 ug/ml incubated for 24 hrs by crystal violet staining analysis (reference value: 18.9 1og10CFU); type: functional; details: dose 64 µg/ml
Enterobacteriaceae [14] = assay: Antibacterial activity against NDM1 producing carbapenem-resistant Enterobacteriaceae clinical isolate 1 assessed as reduction in bacterial growth incubated for 16 to 20 hrs by CLSI-based broth microdilution method; type: functional; details: time 16-20 hrs; in short: as §2
HeLa [15] = assay: Cytotoxicity against human HeLa cells assessed as cell morphology at 1 to 4 ug/mL incubated for 24 hrs by optical microscopy; type: cell-based; details: dose 1-4 µg/ml
In short: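 HeLa cells were kept in DMEM with 10% FBS at 37 °C and 5% CO2. Cells were seeded in 12-well plates, allowed to adhere overnight and exposed to 1, 2 or 4 µg/mL for 24 h. Untreated wells were the negative control and 0.1% Triton X-100 the positive control. After a PBS wash, morphology was imaged by inverted microscopy with a 10× objective. Three repeats.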

Enterobacteriaceae [16] = assay: Antibacterial activity against NDM1 producing carbapenem-resistant Enterobacteriaceae clinical isolate 2 assessed as reduction in bacterial growth incubated for 16 to 20 hrs by CLSI-based broth microdilution method; type: functional; details: time 16-20 hrs; in short: as §2
Escherichia coli [17] = assay: Antibiofilm activity against 24 hrs preformed biofilm of Escherichia coli ATCC 25922 assessed as eradication of preformed biofilm incubated for 24 hrs by crystal violet staining assay; type: functional
Klebsiella pneumoniae [18] = assay: Antibacterial activity against carbapenem-resistant Klebsiella pneumoniae clinical isolate 2 assessed as reduction in bacterial growth incubated for 16 to 20 hrs by CLSI-based broth microdilution method; type: functional; details: time 16-20 hrs; in short: as §2
Escherichia coli [19] = assay: Antibiofilm activity against Escherichia coli ATCC 25922 assessed as inhibition of biofilm formation incubated for 24 hrs by crystal violet staining assay; type: functional
In short: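 Twofold serial dilutions in MHB received 1:1000-diluted exponential-phase bacteria and were incubated 24 h at 37 °C. Wells were rinsed, stained with 0.1% crystal violet for 10 min and dissolved in ethanol, and OD540 was read. MBIC80 was the concentration inhibiting 80% of biofilm formation versus untreated wells, taken from dose-response curves.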

Enterobacteriaceae [20] = assay: Antibacterial activity against NDM1 producing carbapenem-resistant Enterobacteriaceae clinical isolate 7 assessed as reduction in bacterial growth incubated for 16 to 20 hrs by CLSI-based broth microdilution method; type: functional; details: time 16-20 hrs; in short: as §2

Row | Structure (SMILES) | Activity (Cell membrane [1]) | MIC (Enterobacteriaceae [2]) [µg/mL] | MIC (Enterobacteriaceae [3]) [µg/mL] | MIC (Enterobacteriaceae [4]) [µg/mL] | Activity (Cell membrane [5]) | MIC (Klebsiella pneumoniae [6]) [µg/mL] | MIC (Klebsiella pneumoniae [8]) [µg/mL] | MIC (Enterobacteriaceae [14]) [µg/mL] | MIC (Enterobacteriaceae [16]) [µg/mL] | MIC (Klebsiella pneumoniae [18]) [µg/mL] | MIC (Enterobacteriaceae [20]) [µg/mL] | also measured
1 | CCCCCCCCCCCN(C[C@H]1CN(c2ccc(N3CCOCC3)c(F)c2)C(=O)O1)C(=O)[C@@H](N)CCCCN.Cl.Cl | Active | 16 | 16 | 16 | Active | 16 | 16 | > 64 | > 64 | 16 | 16 | selectivity ratio [7]: 12.5; Activity (Staphylococcus aureus [9]): 8.7 log10CFU; MBC (Staphylococcus aureus [10]): 64 µg/mL; Activity (HeLa [11]): Non-Toxic; MBC (Staphylococcus aureus [12]): > 128 µg/mL; Activity (Staphylococcus aureus [13]): 5.9 log10CFU; Activity (HeLa [15]): Non-Toxic; MBEC (Escherichia coli [17]): 128 µg/mL; MBEC80 (Escherichia coli [17]): 112.8 µg/mL; MBEC90 (Escherichia coli [17]): 120.3 µg/mL; MBIC80 (Escherichia coli [19]): 61.9 µg/mL; MBIC90 (Escherichia coli [19]): 72.6 µg/mL
2 | C[C@@H](O)[C@H]1C(=O)N2C(C(=O)O)=C(S[C@@H]3CN[C@H](C(=O)N(C)C)C3)[C@H](C)[C@H]12 [MEROPENEM] | inactive | > 64 | 64 (≈ 167 µM) | > 64 | inactive | > 64 | 32 (≈ 83.4 µM) | 32 (≈ 83.4 µM) | 16 (≈ 41.7 µM) | > 64 | 64 (≈ 167 µM) | –
